ChEMBL document CHEMBL1142957, “Total structure and inhibition of tumor cell proliferation of laxaphycins” (J Med Chem, 2007)
Calls of active or inactive are those of the source. The calls are words filed in the database; no cut-off is given here.

What was measured:
[1] = Cytotoxicity against vinblastine-resistant CEM/VLB100 cells after 72 hrs; type: cell-based; conditions: Homo sapiens, CEM/VLB100, 72 h
Method in brief: (§1)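 Leukemic lymphoblasts (parent CCRF-CEM, Pgp-overexpressing CEM/VLB100, topo II-altered CEM/VM-1) grown in RPMI 1640 with 10% FCS and antibiotics, 37 °C, 5% CO2. Serial dilutions in medium added to 2 × 10⁵ cells/mL for 3 days, medium not renewed. Survivors counted on a Coulter counter. Triplicate, averaged.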

CCRF-CEM [2] = assay: Cytotoxicity against drug-sensitive CCRF-CEM cells after 72 hrs; type: cell-based; conditions: Homo sapiens; method in brief: as §1
[3] = Cytotoxicity against teniposide-resistant CEM/VM1 cells after 72 hrs; type: cell-based; conditions: Homo sapiens, CEM-VM1, 72 h; method in brief: as §1
CCRF-CEM [4] = assay: Ratio of IC50 for vinblastine-resistant CEM/VLB100 cells over IC50 for drug-sensitive CCRF-CEM cells; type: functional, Homo sapiens
CCRF-CEM [5] = assay: Ratio of IC50 for teniposide-resistant CEM/VM1 cells over IC50 for drug-sensitive CCRF-CEM cells; type: functional, Homo sapiens
CCRF-CEM [6] = assay: Antiproliferative activity against CCRF-CEM cells at 20 uM after 72 hrs; type: functional, cell-based; conditions: Homo sapiens; method in brief: as §1
DLD-1 = assay: Antiproliferative activity against human DLD1 cells at 5 uM after 48 hrs by RRT assay; type: functional, cell-based
Method in brief: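 Adherent lines in supplemented Glutamax MEM, 37 °C, 5% CO2. Seeded 5 × 10³ cells/well, adhered 16 h, then treated 48 h continuously, alone or in combination, in 0.5% DMSO (solvent control). Resazurin 25 µg/mL in MEM added, 1 h at 37 °C, fluorescence 530/590 nm. Survival = % of control after blank subtraction; IC50 from concentration–survival curve. Two independent assays in triplicate.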

Compound	IC50 [1] [µM]	IC50 (CCRF-CEM [2]) [µM]	IC50 [3] [µM]	Ratio IC50 (CCRF-CEM [4])	Ratio IC50 (CCRF-CEM [5])	Activity (CCRF-CEM [6])	Activity (DLD-1)
COc1cccc2c1C(=O)c1c(O)c3c(c(O)c1C2=O)C[C@@](O)(C(=O)CO)C[C@@H]3O[C@H]1C[C@H](N)[C@H](O)[C@H](C)O1 [DOXORUBICIN]	3.71	0.06	0.55	62	9	–	–
C/C=C1/NC(=O)[C@H](CCO)NC(=O)C[C@@H](CCCCC)NC(=O)CNC(=O)[C@H](CC(C)C)NC(=O)[C@@H]([C@@H](C)CC)NC(=O)[C@H]([C@@H](C)CC)NC(=O)[C@@H](CC(C)C)NC(=O)[C@@H](Cc2ccccc2)NC(=O)[C@H](CCO)NC(=O)[C@@H]2C[C@@H](O)CN2C1=O [LAXAPHYCIN A]	> 20	> 20	> 20	–	–	inactive	inactive
CCCCCCC[C@@H]1CC(=O)N[C@@H](C(C)C)C(=O)N[C@H]([C@@H](O)C(C)C)C(=O)N[C@@H](C)C(=O)N[C@H](CC(C)C)C(=O)N[C@@H](CCC(N)=O)C(=O)N(C)[C@@H]([C@@H](C)CC)C(=O)N[C@H]([C@@H](O)C(N)=O)C(=O)N[C@@H]([C@@H](C)O)C(=O)N2CCC[C@H]2C(=O)N[C@H](CC(C)C)C(=O)N[C@@H]([C@@H](C)O)C(=O)N1 [LAXAPHYCIN B2]	3.33	4.15	4.14	0.8	1	–	–
